Four molecules from ChEMBL document CHEMBL1123502, “Synthesis of [[(naphthalenylmethoxy)- and [[(quinolinylmethoxy)phenyl]amino]oxoalkanoic acid esters. A novel series of leukotriene D4 antagonists and 5-lipoxygenase inhibitors” (J Med Chem, 1986) can be followed below.

The target in assay [1] is T1, Polyunsaturated fatty acid 5-lipoxygenase (Rattus norvegicus) (UniProt P12527).
T1 sequence (whole entry): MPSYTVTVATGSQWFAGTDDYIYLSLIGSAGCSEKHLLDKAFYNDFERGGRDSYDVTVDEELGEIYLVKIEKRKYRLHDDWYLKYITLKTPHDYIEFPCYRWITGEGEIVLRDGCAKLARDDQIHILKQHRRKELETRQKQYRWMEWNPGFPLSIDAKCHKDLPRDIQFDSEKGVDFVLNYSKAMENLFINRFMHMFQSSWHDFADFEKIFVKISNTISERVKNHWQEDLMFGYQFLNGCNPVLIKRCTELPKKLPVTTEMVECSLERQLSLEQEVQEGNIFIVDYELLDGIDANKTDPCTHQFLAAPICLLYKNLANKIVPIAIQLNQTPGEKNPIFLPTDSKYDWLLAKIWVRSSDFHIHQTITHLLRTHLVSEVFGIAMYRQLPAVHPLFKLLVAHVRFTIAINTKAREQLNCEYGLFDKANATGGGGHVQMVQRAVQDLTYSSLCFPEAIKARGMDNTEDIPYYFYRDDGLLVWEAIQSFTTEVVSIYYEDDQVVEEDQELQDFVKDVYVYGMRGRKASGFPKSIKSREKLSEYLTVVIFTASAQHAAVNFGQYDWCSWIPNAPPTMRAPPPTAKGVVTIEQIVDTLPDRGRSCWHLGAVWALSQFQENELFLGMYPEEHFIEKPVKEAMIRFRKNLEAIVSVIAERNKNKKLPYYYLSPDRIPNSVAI
The experiment in a line: In vitro inhibition of rat polymorphonuclear leukocyte (PMN) 5-Lipoxygenase at 100 uM.

The test system of assay [2] is Cavia porcellus. The experiment in a line: Compound was evaluated in vivo for the percent inhibition of LTD4-induced bronchospasm in guinea pig at dose of 50 mg/kg id. Format: functional. The following applies: route intraduodenal. The method in brief: (§1)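 Male guinea pigs (350-600 g) were anesthetized with pentobarbital sodium (50 mg/kg ip), cannulated and artificially ventilated, and spontaneous respiration arrested with pentobarbital (15 mg/kg iv). Indomethacin (10 mg/kg iv) was given 9 min before challenge. Drug was given id (or as noted) 10 min before iv LTD4 (0.3-1 μg/kg); controls received saline. Overflow volume at 1, 3 and 5 min was taken as % of maximal bronchoconstriction and converted to % inhibition versus control.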

Assay [3] in a line: In vivo inhibition of LTD4-induced bronchospasm in guinea pig at dose of 50 mg/kg. Conditions: Cavia porcellus.
For assay [4], the system named is Cavia porcellus. Kind of assay: Compound was evaluated in vivo for the percent inhibition of Ovalbumin-induced (OA) bronchospasm in guinea pig at dose of 100 mg/kg id. Format: functional. Conditions: route intraduodenal. An outline of the steps:
(§2)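 Male Hartley guinea pigs (350-600 g) were sensitized with ovalbumin (5 mg ip plus 5 mg sc) and used 3-5 weeks later. They were anesthetized with pentobarbital, ventilated, and given indomethacin (10 mg/kg iv, 9 min before challenge) and chlorpheniramine (1.0 mg/kg iv, 1 min later). Drug was given id (or as noted) 10 min before 1% aerosolized ovalbumin; controls received saline. Overflow volume at 1, 3 and 5 min was taken as % of maximal bronchoconstriction and converted to % inhibition.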

The species named for assay [5] is Cavia porcellus. Kind of assay: Compound was evaluated for its effect on LTC4-induced contraction of guinea pig trachea. percentage of maximal response of tissue to carbachol. Format: functional. The method in brief: (§3)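 Isolated guinea pig tracheal spiral strips were contracted with LTC4 or LTD4, with antagonist at 3×10^-6 M versus untreated control. Responses are expressed as percentage of the tissue's maximal response to carbachol (1 mM). Potency is given as -log of the agonist concentration (M) giving a half-maximal response. pKB = -log([B]/(dose ratio - 1)), where dose ratio = treated ED50 ÷ control ED50. Control vs treated compared by unpaired Student's t test.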

Assay [6] is filed under the species Cavia porcellus. Kind of assay: Compound was evaluated for its effect on LTD4-induced contraction of guinea pig trachea. percentage of maximal response of tissue to carbachol. The class given is functional. The method in brief: as §3
The species named for assay [7] is Cavia porcellus. The experiment in a line: Compound was evaluated for its effect on LTC4-induced contraction of guinea pig trachea. The class given is functional. An outline of the steps: as §3
For assay [8], the species on record is Cavia porcellus. Kind of assay: Compound was evaluated for its effect on LTD4-induced contraction of guinea pig trachea. Format: functional. The method in brief: as §3
Assay [9] relates to Cavia porcellus. Kind of assay: Compound was evaluated in vivo for the percent inhibition of Ovalbumin-induced (OA) bronchospasm in guinea pig at dose of 10 mg/kg iv. Format: functional. An outline of the steps: as §2
Assay [10] addresses Cyclooxygenase (Rattus norvegicus) (UniProt P35355+Q63921). Kind of assay: In vitro inhibition of rat polymorphonuclear leukocyte (PMN) Prostaglandin G/H synthase at 100 uM.
For assay [11], the target named is T2, Polyunsaturated fatty acid 5-lipoxygenase (Rattus norvegicus, UniProt P12527).
T2 sequence (P12527 whole entry): T1 sequence (whole entry)
The experiment in a line: Inhibition of rat polymorphonuclear leukocyte (PMN) 5-Lipoxygenase in vitro. The method in brief:
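Peritoneal PMNs came from female Wistar rats 24 h after ip 6% glycogen. Cells at 2×10^7/mL in HBSS with Ca2+/Mg2+ and 10 mM L-cysteine were preincubated with drug or vehicle for 10 min at 37 °C. The reaction was stopped with ice-cold water and acidified to pH 3.5, and LO and CO products were ether-extracted. IC50 per metabolite came from nonlinear regression.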

Assay [12] concerns Cavia porcellus. The experiment in a line: Compound was evaluated in vivo for the percent inhibition of LTD4-induced bronchospasm in guinea pig at dose of 10 mg/kg iv. Format: functional. An outline of the steps: as §1

Structures are written as SMILES. A value given as a limit tells only on which side of the number the result lay.

Sequence of Cyclooxygenase (Rattus norvegicus) (P35355 whole entry, looked up): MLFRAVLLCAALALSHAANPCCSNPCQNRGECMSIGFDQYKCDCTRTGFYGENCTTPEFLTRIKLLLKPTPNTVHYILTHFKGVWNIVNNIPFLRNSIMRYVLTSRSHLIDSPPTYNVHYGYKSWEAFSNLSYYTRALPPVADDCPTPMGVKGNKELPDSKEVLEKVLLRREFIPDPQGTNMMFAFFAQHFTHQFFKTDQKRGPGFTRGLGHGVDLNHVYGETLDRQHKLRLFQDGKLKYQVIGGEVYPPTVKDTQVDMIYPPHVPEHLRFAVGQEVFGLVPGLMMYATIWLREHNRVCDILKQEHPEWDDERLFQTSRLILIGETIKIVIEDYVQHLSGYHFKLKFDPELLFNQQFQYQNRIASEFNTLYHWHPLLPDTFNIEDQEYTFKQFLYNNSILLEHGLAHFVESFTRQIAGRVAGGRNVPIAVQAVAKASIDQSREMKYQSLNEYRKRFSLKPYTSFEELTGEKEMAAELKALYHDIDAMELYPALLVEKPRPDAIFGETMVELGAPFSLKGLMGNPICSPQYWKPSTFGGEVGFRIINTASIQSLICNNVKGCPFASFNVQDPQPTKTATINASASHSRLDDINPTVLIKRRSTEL
Sequence of Cyclooxygenase (Rattus norvegicus) (Q63921 whole entry, looked up): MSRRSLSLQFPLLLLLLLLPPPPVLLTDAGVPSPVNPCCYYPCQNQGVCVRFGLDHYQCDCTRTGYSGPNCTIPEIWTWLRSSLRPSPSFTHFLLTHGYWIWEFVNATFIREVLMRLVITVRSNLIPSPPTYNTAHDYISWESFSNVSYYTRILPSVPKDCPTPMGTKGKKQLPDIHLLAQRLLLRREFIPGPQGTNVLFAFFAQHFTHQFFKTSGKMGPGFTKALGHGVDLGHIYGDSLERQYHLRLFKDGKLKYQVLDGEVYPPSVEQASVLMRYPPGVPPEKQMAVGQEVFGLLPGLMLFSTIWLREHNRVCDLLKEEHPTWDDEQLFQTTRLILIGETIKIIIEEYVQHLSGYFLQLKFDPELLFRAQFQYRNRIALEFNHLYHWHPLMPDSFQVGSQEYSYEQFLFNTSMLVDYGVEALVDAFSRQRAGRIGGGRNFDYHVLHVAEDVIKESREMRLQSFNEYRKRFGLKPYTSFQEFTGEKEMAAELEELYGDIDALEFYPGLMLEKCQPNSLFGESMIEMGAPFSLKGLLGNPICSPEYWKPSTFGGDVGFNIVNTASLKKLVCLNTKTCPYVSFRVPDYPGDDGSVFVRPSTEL

Usually inhibition stands for the relative decrease from the control value, in per cent. As usually defined, the inhibition in vivo is the drop in the measured response relative to a control, in per cent. Take `COC(=O)CCC(=O)Nc1ccc(NC(=O)CCC(=O)OC)c(OCc2ccc3ccccc3n2)c1`: the inhibition in [1] was less than 50%. In addition, the inhibition in vivo at 50 mg/kg with Cavia porcellus [2] amounted to 18%.
Turning to `COC(=O)CCC(=O)Nc1ccccc1OCc1ccc2ccccc2n1`, the values for the inhibition in assay [1] and in assay [3] were less than 50% and -6%, respectively. In the assay on Cavia porcellus [4], this molecule came in with an inhibition in vivo at 100 mg/kg of 9%.
The term pKB denotes −log10 of the KB, conventionally taken in molar units. For `CCCc1c(OCCCCc2nnn[nH]2)ccc(C(C)=O)c1O` [TOMELUKAST], the Max contractility is 73% in the assay filed under Cavia porcellus [5] and 57% in the assay filed under Cavia porcellus [6]. In addition, the “-Log ED50” value in the assay filed under Cavia porcellus [7] stood at 7.47; in the assay listed under Cavia porcellus [8] it was 7.49. Also, the negative-log KB (pKB) in the assay filed under Cavia porcellus [7] was found to be 5.74; in the assay listed under Cavia porcellus [8] it was 5.63.
As usually defined, the IC50 is the concentration that inhibits the measured activity by half. Read a high IC50 as weaker potency in that assay. For `COC(=O)CCC(=O)Nc1cccc(OCc2ccc3ccccc3c2)c1`, the inhibition in vivo at 10 mg/kg was found to be 10% in the assay on Cavia porcellus [9] and 54% with Cavia porcellus [12]. In assay [10], the inhibition is less than 50%. Besides, the half-maximal inhibitory concentration (IC50) in assay [11] turned out to be 3.2 µM.
